Published values gathered from unrelated publications.
Each line is one published result; the experiments were not run side by side.
Target: Macrophage-stimulating protein receptor (MST1R, Homo sapiens, UniProt Q04912)

| Compound | effect on | mode | technique | tested at | endpoint | value |
| --- | --- | --- | --- | --- | --- | --- |
| CC(C)(C)c1nc(-c2cccc(NS(=O)(=O)c3c(F)cccc3F)c2F)c(-c2ccnc(N)n2)s1 | enzyme activity | inhibitor | radiometric | 1 µM | remaining activity | 104% |
| COc1cc(Cl)c(C(=O)N[C@@H](CN[C@H]2CC[C@@H](N)CC2)Cc2ccc(C#N)cc2)cc1-c1ccc(CN[C@H](C)c2ccc(C)cc2)o1 | enzyme activity | inhibitor |  | 1 µM | remaining activity | 92% |
| O=C(Nc1cnn(-c2csc(C(=O)NC3COC3)c2)c1)Nc1ccccc1Cl | enzyme activity | inhibitor |  | 5 µM | remaining activity | 108% |
| CCCOc1ccc(OC)c(F)c1C(=O)c1ccc(C(=O)N[C@@H]2CNC[C@H]2NC(=O)c2ccc3[nH]ncc3c2)cc1 | enzyme activity | inhibitor |  | 10 µM | remaining activity | 64% |
| O=c1nc(-c2ccccn2)sc2ccccc12 | cell-free assay |  | competition with immobilised ligand | 1 µM | remaining binding | 100% |
| CCN(CC)CCNC(=O)c1c(C)[nH]c(/C=C2\C(=O)Nc3ccc(F)cc32)c1C | enzyme activity | inhibitor |  | 0.1 µM | remaining activity | 97% |
| N#CCCc1ccc2c(c1)-c1[nH]c3ccc([N+](=O)[O-])cc3c1CC(=O)N2 | cell-free assay |  |  | 0.5 µM | remaining signal | 107% |
| COc1cc2ncnc(Nc3ccc(Oc4ccccc4)c(C)c3C)c2cc1OC | enzyme activity | inhibitor |  | 1 µM | inhibition | -3% |
| CN1CC(Oc2cnc(C#N)cc2-c2ccn3nc(NC(=O)C4CC4)cc3c2)C1 | enzyme activity | inhibitor |  | 1 µM | inhibition | 5% |
| Cn1nc(C(F)(F)F)cc1-c1cnc(N2CCc3cc(S(=O)(=O)Nc4c(F)cc(Cl)cc4F)cc(N4CCCC4=O)c32)nc1 | cell-free assay |  | competition with immobilised ligand | 1 µM | remaining binding | 100% |
| C=CC(=O)Nc1cc(Nc2nccc(Nc3cc(Cl)c(F)cc3C(C)(C)O)n2)c(OC)cc1N1CC[C@@H](N(C)C)C1 | enzyme activity | inhibitor |  | 1 µM | inhibition | 8% |
| Cc1[nH]c(/C=C2\C(=O)Nc3ccc(F)cc32)c(C)c1C(=O)N[C@H]1CCN(C(=O)N(C)C)C1 | enzyme activity | inhibitor |  | 0.1 µM | remaining activity | 93% |
| c1ccc(CNc2nc(N3CCOc4ccccc43)nc3c2CCCC3)cc1 | target engagement in cells | inhibitor | chemoproteomics | 20 mM | inhibition | -10.5% |
| CC1=C(C#N)[C@@H](c2ccc3[nH]nc(C)c3c2)C(C#N)=C(c2ccc(Cl)cc2)N1 | cell-free assay |  | competition with immobilised ligand | 1 µM | remaining binding | 70.2% |
| CCN(CC)CCNC(=O)c1c(C)[nH]c(/C=C2\C(=O)Nc3ccc(F)cc32)c1C | cell-free assay |  |  | 0.3 µM | inhibition | -3% |
| O=C(NCc1ncc(C(F)(F)F)cc1Cl)c1ccc2c(c1)C1(CCS(=O)(=O)CC1)[C@H](C1CC1)N2S(=O)(=O)c1ccc(F)cc1 | cell-free assay |  | competition with immobilised ligand | 1 µM | remaining binding | 99% |
| COc1cc2c(Nc3ccc(Br)cc3F)ncnc2cc1OCC1CCN(C)CC1 | cell-free assay |  |  | 0.5 µM | remaining signal | 93.6% |
| Cc1ccc(Nc2nccc(N(C)c3ccc4c(C)n(C)nc4c3)n2)cc1S(N)(=O)=O | cell-free assay |  |  | 10 µM | inhibition | -4% |
| O=C(Nc1ccc(Oc2ccc(F)cc2)cc1)N1CCc2ncccc2[C@H]1c1ccc(F)cc1 | cell-free assay |  | competition with immobilised ligand | 1 µM | remaining binding | 98% |
